High-throughput results (PubChem)
KCNQ1 inh = blocks the human KCNQ1 potassium channel. P51787. CHO-K1 KCNQ1, FluxOR thallium flux fluorescence; stronger effect = higher value. B-score at 10 µM. hit rate 1.3% among 310,000;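 active means compounds whose thallium flux B-score, printed positive for inhibition, exceeds three library SD while starting fluorescence stays within three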;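 further: channel opened by potassium depolarization with thallium stimulus after 20 min compound exposure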
KCNK9 block = human KCNK9 channel inhibition; HEK293 KCNK9, FluxOR thallium flux fluorescence; stronger effect = lower value; B-score at 10 µM; hit rate 1.2% among 310,000; AID 488922;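 active means ratio B-score over 3 SD below the library mean, with starting fluorescence within 5 SD of its mean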;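 further: negative B-score means less thallium flux so channel inhibition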
Target sequence (Q9NPC2 whole entry, looked up): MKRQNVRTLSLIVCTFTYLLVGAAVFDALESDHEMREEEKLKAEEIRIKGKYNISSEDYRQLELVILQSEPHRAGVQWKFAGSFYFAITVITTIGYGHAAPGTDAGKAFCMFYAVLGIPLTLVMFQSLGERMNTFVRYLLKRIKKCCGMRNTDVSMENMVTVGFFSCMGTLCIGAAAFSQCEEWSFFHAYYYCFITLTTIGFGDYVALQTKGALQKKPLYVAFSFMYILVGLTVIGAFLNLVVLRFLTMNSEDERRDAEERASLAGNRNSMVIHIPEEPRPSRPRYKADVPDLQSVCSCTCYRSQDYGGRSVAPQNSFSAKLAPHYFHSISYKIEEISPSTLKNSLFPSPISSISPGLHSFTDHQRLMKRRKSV
KCNK3 inh = human KCNK3 channel inhibition, primary screen; hit rate 0.84% among 340,000; AID 602410; B-score at 10 µM; O14649; CHO-KCNK3 thallium flux, FluxOR fluorescence; stronger effect = lower value;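 active means B-score under library mean minus 4 SD, starting fluorescence ratio at most library mean plus 5 SD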;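 further: more negative B-score means stronger inhibition of thallium flux through KCNK3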
hERG rescue = compounds protecting human hERG from proarrhythmic drug block; Q12809; CHO-hERG, FluxOR thallium flux, dofetilide IC70 present; activation (rescue from dofetilide block), less the hit threshold, % at 10 µM; hit rate 0.51% among 310,000; AID 1511;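 active means activation above the mean of controls blocked by dofetilide plus 5 SD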;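 further: thallium influx through hERG after potassium depolarization seen as dye fluorescence rise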
KCNQ1 pot = potentiators or activators of human KCNQ1 potassium channel; hit rate 0.35% among 310,000; P51787; AID 2648; B-score at 10 µM; CHO-K1 KCNQ1, thallium flux FluxOR fluorescence; stronger effect = higher value;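 active means fluorescence ratio B-score, a plate-corrected score, at least three library SD, with initial intensity B-score within 5 SD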
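assay system = KCNQ1-transfected CHO-K1 cells | medium = assay buffer with matched DMSO | probe or stimulus = depolarizing K+/Tl+ stimulus, K2SO4 and Tl2SO4 each 12.5 mM in 5x stock | dosing = single dose | incubation = dye 90 min, compound 20 min, room temperature | detection = kinetic FluxOR fluorescence, 10 s baseline plus 110 s post-stimulus | evaluation = ratio B score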
* hit, by the source's call; i = inactive; . = no result given. An excerpt weighted towards active compounds, which were near 3.1% of everything screened.

SMILES	KCNQ1 inh	KCNK9 block	KCNK3 inh	hERG rescue	KCNQ1 pot
O=C(COc1ccc([N+](=O)[O-])cc1)NC(C(=O)O)C(O)c1cccc([N+](=O)[O-])c1 (stereo unspecified)	i	i	i	-9.8	i
CCN1CCN(Cc2c(O)ccc3c(=O)c(-c4ccccc4OC)coc23)CC1	i	i	i	-7.2	i
C=C1C(=O)C=C2CN(C(=O)c3ccccc3)[C@@](Cc3ccc(F)cc3)(C(=O)OC)[C@@H]12	i	i	i	-26.2	17*
C[C@@H]1CN(C(=O)c2nc3ccc(Cl)cn3c2CNCC[C@@H]2C[C@@H]3C=C[C@H]2C3)C[C@H](C)O1	i	i	i	-6.6	i
O=C(NNC(=S)NC(=O)c1sc2ccccc2c1Cl)c1ccc(Cl)cc1	i	i	i	43.8*	62*
O=C(CCCN1C(=O)/C(=C\c2ccccc2)SC1=S)Nc1ccc(C(=O)O)cc1	i	i	i	-4.4	i
Cc1nnc(NC(=O)CN2CCN(Cc3ccc(F)cc3Cl)CC2)s1	i	i	i	6.3*	i
CCC1=C(OC(=O)N(CC)CC)N2C(=O)OC(=NCCc3c[nH]c4ccccc34)[C@]2(Cc2ccccc2)[C@H]2C1=CC[C@H]1C(=O)N(CC)C(=O)[C@H]12	i	-6.83*	i	-10.6	i
CCn1nnnc1NCc1ccc(OCc2c(F)cccc2Cl)c(OC)c1	i	i	i	-7.8	i
CC1=NN(C(=O)CCc2ccccc2)C(O)(c2ccncc2)C1 (stereo unspecified)	i	i	i	-2.3	i
CCCCOc1cc(=O)[nH]c(=O)[nH]1	i	i	i	4.7*	i
O=[N+]([O-])c1ccc(N2CCC(=NOCc3ccc(Cl)cc3)CC2)cc1	6*	i	i	-17.7	i
Cc1nn2c(NCC(C)C)c3c(nc2c1-c1ccccc1)CCC3	i	i	i	-11.0	i
O=C(Nc1cccc2c1C(=O)NC2=O)c1cccnc1Cl	i	i	i	6.1*	i
Cc1ccc(/C=C2\SC(=S)N(CCCC(=O)Nc3ccccc3C(=O)O)C2=O)cc1	i	i	i	-14.7	i
CCOC(=O)c1c(C)nc2sc3c(=O)n(-c4ccc(C)cc4)cnc3c2c1-c1ccc(OC)cc1	i	i	i	-5.0	i
CCOC(=O)c1c(NS(=O)(=O)Cc2ccccc2)sc2c1CCCC2	i	i	i	78.4*	i
CCOc1cc(CNc2ccc(N3CCOCC3)cc2)cc(Br)c1OCC	i	i	i	-8.0	i
Cc1cnc(=O)[nH]c1SCc1ccc([N+](=O)[O-])cc1	i	-7.26*	i	-7.9	i
CCC(C)N(C(=O)CSc1nc(-c2ccccc2)cs1)C1CCS(=O)(=O)C1 (stereo unspecified)	i	i	i	-14.6	i
COC(=O)c1[nH]c2ccc(Br)cc2c1NC(=O)CN1CCCc2ccccc21	6*	i	i	-2.7	i
COc1ccc(C(=O)NC(=S)NNC(=O)c2ccc(C)cc2)cc1	i	i	i	-6.3	13*
Cc1ccc(C)c(OCCCCn2cnc3ccccc3c2=O)c1	i	i	i	-9.0	i
CCOc1ccc(/C=N/NC(=O)Cc2csc(Nc3cccc(C(F)(F)F)c3)n2)c(OCC)c1	i	i	i	-5.2	i
COc1ccc(Cl)cc1N(C)C(=O)CCNC(=O)Cn1cnc2ccccc2c1=O	i	i	i	5.0*	i
SMILES	KCNQ1 inh	KCNK9 block	KCNK3 inh	hERG rescue	KCNQ1 pot
C=CCCC(=O)N1CCC(n2nccc2NC(=O)c2ccccc2C)CC1	i	i	i	-6.0	i
CCOC(=O)N1CCN(C(=O)/C=C/c2ccc(OC)cc2)CC1	i	i	i	10.1*	i
Cc1ccc(S(=O)(=O)N(CC(=O)O)Cc2ccco2)cc1	i	i	i	-6.7	i
CCc1ccc(N(CC(=O)Nc2ccc(OC)cc2OC)S(C)(=O)=O)cc1	i	i	i	-7.5	i
N#CC1=C(N)Oc2cc(O)c(Cl)cc2C1c1cccnc1 (stereo unspecified)	i	i	i	-24.6	i
CCN1CCCC(OC(=O)c2cc(-c3ccccc3Cl)nc3ccccc23)C1 (stereo unspecified)	i	-6.66*	i	-11.0	i
O=C(O)c1ccccc1NSc1ccccc1[N+](=O)[O-]	i	i	i	-3.8	i
CCOC(=O)c1cnn(-c2nc(SC)nc3sc4c(c23)CCC4)c1N	i	-7.77*	i	-14.4	i
O=C(CCC1CCCCC1)Nc1cc(Cl)ccc1N1CCOCC1	.	.	-9.02*	.	.
O=C(CN1CCCC1c1cccs1)Nc1cccc(S(=O)(=O)N2CCCC2)c1 (stereo unspecified)	.	.	i	.	.
Cc1ccc(S(=O)(=O)N(CCC(=O)N2CCOCC2)c2ccccc2)cc1	.	.	i	.	.
